Data on 46 sequences can be found in the EternaBench riboswitch data.

For the series, the system named is MS2 coat protein. Briefly: apparent Kd, MS2 coat protein; higher = weaker binding; RNA-MaP array; tryptophan 2.4 mM where present. The method in brief: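 Apparent Kd: the median of filtered binding-curve fits from single clusters. Designs were transcribed on Illumina sequencing-chip clusters by stalled E. coli RNA polymerase and titrated with SNAP-549-labelled MS2 coat protein from 0.7 or 1.5 nM, doubling to 3 µM, in 100 mM Tris-HCl pH 7.5, 80 mM KCl, 4 mM MgCl2, BSA, DTT, yeast tRNA and Tween-20. Each series ran without and then with constant ligand, and green signal was normalised to red-channel RNA signal and control-cluster median Fmax.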

The mark [1] stands for this setting: designed as: OFF switch for tryptophan, no ligand.
[2] abbreviates: ligand present: tryptophan, designed as: OFF switch for tryptophan.
Where [3] appears, read: designed as: ON switch for tryptophan, no ligand.
[4] abbreviates: ligand present: tryptophan, designed as: ON switch for tryptophan.

As to “GCGCGGCGAGUGCGGCGUGUUCCGCUCCGUCGAGGACCGGUACGGCCGCCACUCGACAUGAGGAUCACCCAUGUCGCCGCGCGUC”, the apparent Kd (commonly the concentration giving half-maximal binding under the conditions of the assay) under setting [1] was 12.1 nM and the “apparent Kd” value under setting [2] is 12.3 nM.

“AGAUUCGACACGGCCGCCACUCUACACGGAUUUCCGAGUGUCGAACAUGAGGAUCACCCAUGUGGGAGGACCGGGUGUUGAGUCU”: the “apparent Kd” value under setting [1] was 437 nM and the “apparent Kd” value under setting [2] was determined as 1030 nM.

As for “AUACAUGAGGAUCACCCAUGUCCUCGUGAUCGAGGACCGGUACGGCCGCCACUCGGUCCUCGCGAGGUGGAGUCAAAGACUCCAA”, the “apparent Kd” value turned out to be 128 nM under setting [3] and 87.1 nM under setting [4].

Consider “CAAAAUUUAACGGCCGCCACUUACUCAUGAGGUAACAACAUGAGGAUCACCCAUGUUUGAGGAUCAAGGACCGGGUUAAAUUUUG”, for which the “apparent Kd” value runs as follows: under setting [3], 30.6 nM; under setting [4], 18.2 nM.

As for “AGAUUCGACACGGCCGCCACUCGUGGAGGAUUUCCGAGUGUCGAACAUGAGGAUCACCCAUGUACGAGGACCGGGUGUUGAGUCU”, the “apparent Kd” value runs as follows: under setting [1], 28.4 nM; under setting [2], 234 nM.

For “UCGGUUUUCUACAUGAGGAUCACCCAUGUCCGAGGACCGGUACGGCCGCCACUCGCAAUCAAACAGACGUGGGCCAAAUUUGCGU”, the “apparent Kd” value worked out at 10 nM under setting [1] and 14.3 nM under setting [2].

Consider “GGUAUGUAUUCGGAAACGAAUGCAUACCAACGAGGACCGGUACGGCCGCCACUCGGGCGGCGAUCACAUGAGGAUCACCCAUGUA”, for which the “apparent Kd” value under setting [1] amounted to 45.7 nM and the “apparent Kd” value under setting [2] worked out at 46.7 nM.

For “UCGGUGCUCUACAUGAGGAUCACCCAUGUCCGAGGACCGGUACGGCCGCCACUCGCAAUCAAACAGACGUGGGCCAACUUUGCGU”, the “apparent Kd” value came out at 10.3 nM under setting [1] and 13.6 nM under setting [2].

For the sequence “GGGAGGGAGGCGGCCGCCACUGAUUUUCAUAUAUAUAUAACAUGAGGAUCACCCAUGUAGAUAUGCAGGACCGGGCCUUUUUUUU”, the “apparent Kd” value by setting is: under setting [3], 20.5 nM; under setting [4], 17.6 nM.

As to “UAACAUGAGGAUCACCCAUGUAUACUUAGUCGAGGACCGGUACGGCCGCCACUCGUACUUCAAGAUUUGGCGGAAAAUGUAUGUA”, the “apparent Kd” value under setting [1] turned out to be 12.5 nM and the “apparent Kd” value under setting [2] is 15.1 nM.

Turning to “GAGUACACUACGGCCGCCACUCAAGGAGCUACAUAGCUCCUAGACAUGAGGAUCACCCAUGUACCGAGGACCGGGUAGAUCCUUA”, the “apparent Kd” value reads like this: under setting [3], 187 nM; under setting [4], 97.3 nM.

Consider “AGCGUGCAUCGGAAAACGAUGUACGCAAAUCGAGGACCGGUACGGCCGCCACUCGUCCUCAACAUGAGGAUCACCCAUGUAAUAA”, for which the “apparent Kd” value reads like this: under setting [1], 19.1 nM; under setting [2], 34.7 nM.

Consider “GGUAUGUAUUCGGAAACGAAUGCAUACCAACGAGGACCGGUACGGCCGCCACUCGGCGGCGAUCAACAUGAGGAUCACCCAUGUA”, for which the “apparent Kd” value by setting is: under setting [1], 40.4 nM; under setting [2], 31 nM.

In the case of “GUUAUAACAAAAGUUGUAACAGUGGGUGAACGAGGACCGGUACGGCCGCCACUCGGACAUGAGGAUCACCCAUGUCCAUGUGAAA”, the “apparent Kd” value reads like this: under setting [1], 16.2 nM; under setting [2], 40.2 nM.

On to “CGUAUUGGAAACAGUACGAGUGAUCCGGUCCGAGGACCGGUACGGCCGCCACUCGAAAAUAAAUAACAUGAGGAUCACCCAUGUA”, for which the “apparent Kd” value runs as follows: under setting [1], 16.7 nM; under setting [2], 23.9 nM.

As to “GGUUGAUGACAUGAGGAUCACCCAUGUAGGCGAGGACCGGUACGGCCGCCACUCGACAUGAGGAUCACCCAUGUCGGCGUCCGUG”, the “apparent Kd” value runs as follows: under setting [1], 15.2 nM; under setting [2], 26.2 nM.

Turning to “AGAUGAGUCACGGCCGCCACUCUUAUCAGGAUCACCCAUGGUUAACAUGAGGAUCACCCAUGUCUGAGGACCGGGUGAUGAGCAU”, the “apparent Kd” value under setting [1] was determined as 21.6 nM and the “apparent Kd” value under setting [2] was found to be 23.9 nM.

In the case of “AGACCCUUCACGGCCGCCACUCAUUUUAAGUAGAGAGAGUACAUGAGGAUCACCCAUGUGAGAGAGAGGACCGGGUGAGAUAUUA”, the “apparent Kd” value is, setting by setting: under setting [3], 17.5 nM; under setting [4], 19.6 nM.

Regarding “CUUAUAUAUACGGCCGCCACUUACUCAUGAGGUAACAACAUGAGGAUCACCCAUGUUUGAGGAUCAAGGACCGGGUAUAUAUAAG”, the “apparent Kd” value reads like this: under setting [3], 25.3 nM; under setting [4], 18.2 nM.

In the case of “ACAUGACAACAUGAGGAUCACCCAUGUCAUCGAGGACCGGUACGGCCGCCACUCGGUCAAUAUGAUACUUGUCAUGAACAUGAGG”, the “apparent Kd” value under setting [1] was determined as 18.7 nM and the “apparent Kd” value under setting [2] came to 23.5 nM.

With “UUUGUAAUUGUCUGGUAGAUUUAUUUAUUUCGAGGACCGGUACGGCCGCCACUCGUUAAUUACAUGAGGAUCACCCAUGUUAGCU”, the “apparent Kd” value under setting [1] amounted to 13.4 nM and the “apparent Kd” value under setting [2] was 13.2 nM.

As to “AUCUAUAGAGCGGCCGCCACUGAAUACAUGAGGAUCACCCAUGUAAUGUUAAGGUGGUCCUAGCUCAGGACCGGGCUCUAUAGAU”, the “apparent Kd” value is, setting by setting: under setting [1], 36.5 nM; under setting [2], 22.2 nM.

Take “GGGCGCUAUCCCGCGAGGGAUAGCGUUCGUCGAGGACCGGUACGGCCGCCACUCGAACGAGUGGUGACAUGAGGAUCACCCAUGU”: the “apparent Kd” value runs as follows: under setting [1], 50.2 nM; under setting [2], 68.8 nM.

In the case of “ACAUUGCGCUCGGCCGCCACUGGCUUAUGAUUAUAAGCAUUAAUGAACAUGAGGAUCACCCAUGUCAGGACCGGGAGCGAACCAU”, the “apparent Kd” value by setting is: under setting [3], 14 nM; under setting [4], 16.6 nM.

“GGGUGGUAGGCGGCCGCCACUGAUUUUUAUUUAUAGAUGACAUGAGGAUCACCCAUGUUGAUAUGCAGGACCGGGCCUGUUGUUG”: the “apparent Kd” value is, setting by setting: under setting [3], 15.1 nM; under setting [4], 13.2 nM.

Consider “GCUAGGUCUACGGCCGCCACUAGACGUGGGUAAGACAUGAGGAUCACCCAUGUACUACGGGCGCUUAGGACCGGGUAGACCUAGC”, for which the “apparent Kd” value turned out to be 204 nM under setting [3] and 17.5 nM under setting [4].

“GAUUAAACAUGAGGAUCACCCAUGUAUAUACGAGGACCGGUACGGCCGCCACUCGAAAACGAGUAUCCUCGAAUAAACAUGAUAA”: the “apparent Kd” value under setting [3] turned out to be 37.2 nM and the “apparent Kd” value under setting [4] is 67 nM.

Regarding “CUAUAAGUACCGGUCCUCAGAUCCUCAUGACGAGGACCGGUACGGCCGCCACUCGAAACAUGAGGAUCACCCAUGUAAUAAUAUC”, the “apparent Kd” value reads like this: under setting [1], 20.7 nM; under setting [2], 18.6 nM.

In the case of “AGAUUCGACACGGCCGCCACUCGAGACGGAUUUCCGAGUGUCGAACAUGAGGAUCACCCAUGUCCGAGGACCGGGUGUUGAGUCU”, the “apparent Kd” value runs as follows: under setting [1], 32.2 nM; under setting [2], 401 nM.

Consider “AAGGCACGAGACAUGAGGAUCACCCAUGUUCGAGGACCGGUACGGCCGCCACUCGGUGGACUCAUGGUAAAGCCGGUGAGCCAAA”, for which the “apparent Kd” value is, setting by setting: under setting [3], 19.4 nM; under setting [4], 37.2 nM.

“AAAACAUGAGGAUCACCACAUGACAUGAGGCGAGGACCGGUACGGCCGCCACUCGACAUACAUGAGGAUCACCCAUGUUUGUUGU”: the “apparent Kd” value runs as follows: under setting [1], 217 nM; under setting [2], 269 nM.

Consider “AGCACUGUGACGGCCGCCACUACAUAAAUAGGGUGGUCAGGUUCAUUACAUGAGGAUCACCCAUGUAGGACCGGGUCUCAGUGCA”, for which the “apparent Kd” value came out at 9.99 nM under setting [1] and 9.55 nM under setting [2].

On to “CUGUGUCCUUCGGCCGCCACUACAUGAGGAUCACCCAUGUCGUUACGGCUCCCAAUGACGCUUUGUAGGACCGGGAAGGAGUAUG”, for which the “apparent Kd” value under setting [1] is 10.3 nM and the “apparent Kd” value under setting [2] was 15.8 nM.

With “AACUACUCGAGGUGAUCCUACGAGUGGCAACGAGGACCGGUACGGCCGCCACUCGAAUAAACAUGAGGAUCACCCAUGUACAAAU”, the “apparent Kd” value worked out at 81 nM under setting [3] and 83.7 nM under setting [4].

As for “AGUCUGGACUCGGCCGCCACUCGUGAUGCUUUGGCACAUGAGGAUCACCCAUGUGGUCGGCCUUAGAGGACCGGGAGUACCAGCU”, the “apparent Kd” value came to 56.4 nM under setting [3] and 12.9 nM under setting [4].

Turning to “GUUAUAUCAAAAGAUGUAACAGUGGGUGAACGAGGACCGGUACGGCCGCCACUCGGACAUGAGGAUCACCCAUGUCCAUGUGAAA”, the “apparent Kd” value under setting [1] stood at 17.9 nM and the “apparent Kd” value under setting [2] worked out at 37.1 nM.

As to “AAUAAUAGGUGAUCCUAACGAGUGGCAUAACGAGGACCGGUACGGCCGCCACUCGAACAUGAGGAUCACCCAUGUAGUCACUCGA”, the “apparent Kd” value was determined as 189 nM under setting [3] and 362 nM under setting [4].

“AAUGGCCGUACCGGAAGGGUGAUCCUCAAACGAGGACCGGUACGGCCGCCACUCGAUAACAUGAGGAUCACCCAUGUAAUAAUAA”: the “apparent Kd” value turned out to be 331 nM under setting [1] and 389 nM under setting [2].

As for “CUACAUUUGUAGAAACCGGUCAACAAUAAUCGAGGACCGGUACGGCCGCCACUCGUAUAAUUUAUUACAUGAGGAUCACCCAUGU”, the “apparent Kd” value runs as follows: under setting [3], 13.7 nM; under setting [4], 13.8 nM.

Turning to “AAUGGUCGUACUGGAAUGGUGAUCCUCAAACGAGGACCGGUACGGCCGCCACUCGAUAACAUGAGGAUCACCCAUGUAAUAAUAA”, the “apparent Kd” value is, setting by setting: under setting [1], 40.7 nM; under setting [2], 20.8 nM.

“GCUACAUGAGGAUCACCCAUGUAUGCGAGUCGAGGACCGGUACGGCCGCCACUCGCUUAACAUGAGGAUCACCCAUGUUACUCGC”: the “apparent Kd” value under setting [3] was found to be 64.6 nM and the “apparent Kd” value under setting [4] is 31.1 nM.

Regarding “AGAUGAGUCACGGCCGCCACUCUUCACAGGUUCACCCUUGGUUAACAUGAGGAUCACCCAUGUGGGAGGACCGGGUGAUGAGCAU”, the “apparent Kd” value under setting [1] was found to be 13.7 nM and the “apparent Kd” value under setting [2] came out at 33.4 nM.

For the sequence “CAUGCCAGGGCGGCCGCCACUGUGGCUACGGUACAUGAGGAUCACCCAUGUUUGUGGUUGAUCUACAGGACCGGGCCCUAGCACG”, the “apparent Kd” value is, setting by setting: under setting [3], 118 nM; under setting [4], 238 nM.

Consider “UAAACUACACAUGAGGAUCACCCAUGUGGCCGAGGACCGGUACGGCCGCCACUCGUGUGUUAAUAAAAGAACCGCAAAGUUCUGU”, for which the “apparent Kd” value by setting is: under setting [3], 268 nM; under setting [4], 83.3 nM.

On to “GCUAGGUCUACGGCCGCCACUAGACGUGGGUAAGACAUGAGGAUCACCCAUGUACUACAGGCGGAUAGGACCGGGUAGACCUAGC”, for which the “apparent Kd” value was 114 nM under setting [3] and 14.3 nM under setting [4].

For “CCUAUCCAGUCGGCCGCCACUGACCAUUUGGAACAGUGGGUGAAAACAUGAGGAUCACCCAUGUACAGGACCGGGACUGUAUAGG”, the “apparent Kd” value under setting [1] is 11.6 nM and the “apparent Kd” value under setting [2] worked out at 42 nM.
